Screening data as filed in PubChem BioAssay.
Hits are enriched below; roughly 2.1% of the tested compounds scored in any of these assays.
MEKK2wt PB1 HTS: modulators of MEK5 binding to wildtype MEKK2, primary screen, biochemical, multiplex bead flow cytometry, Alexa488-MEK5; Mitogen-activated protein kinase kinase kinase 2 (Homo sapiens), Q9Y2U5; Alexa488-MEK5 binding to MEKK2 WT; actives lie on both sides; binding response (% of control), % at 10 µM; 290,000 compounds, 1.1% hits; AID 1531, 2009; in the data active means binding response below about 67% or above about 130%
MEKK3 PB1 HTS: modulators of MEKK3-MEK5 PB1 binding, primary screen, biochemical, wildtype MEKK3, multiplex bead flow cytometry, Alexa488-MEK5. bead-based flow cytometry, Alexa488-MEK5 binding to MEKK3; actives lie on both sides; 0 = blocked by unlabeled MEK5, 100 = vehicle. AID 1529, 2009. binding response (% of control), % at 10 µM. Mitogen-activated protein kinase kinase kinase 3 (Homo sapiens), Q99759. 290,000 compounds, 1.4% hits;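 active means binding response more than 3 SD above or below the average of its plate-row segment, actives on both sides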;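 further: Alexa488 bead fluorescence after subtracting the streptavidin-only scavenger bead signal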
Target sequence (Q99759 whole entry, looked up): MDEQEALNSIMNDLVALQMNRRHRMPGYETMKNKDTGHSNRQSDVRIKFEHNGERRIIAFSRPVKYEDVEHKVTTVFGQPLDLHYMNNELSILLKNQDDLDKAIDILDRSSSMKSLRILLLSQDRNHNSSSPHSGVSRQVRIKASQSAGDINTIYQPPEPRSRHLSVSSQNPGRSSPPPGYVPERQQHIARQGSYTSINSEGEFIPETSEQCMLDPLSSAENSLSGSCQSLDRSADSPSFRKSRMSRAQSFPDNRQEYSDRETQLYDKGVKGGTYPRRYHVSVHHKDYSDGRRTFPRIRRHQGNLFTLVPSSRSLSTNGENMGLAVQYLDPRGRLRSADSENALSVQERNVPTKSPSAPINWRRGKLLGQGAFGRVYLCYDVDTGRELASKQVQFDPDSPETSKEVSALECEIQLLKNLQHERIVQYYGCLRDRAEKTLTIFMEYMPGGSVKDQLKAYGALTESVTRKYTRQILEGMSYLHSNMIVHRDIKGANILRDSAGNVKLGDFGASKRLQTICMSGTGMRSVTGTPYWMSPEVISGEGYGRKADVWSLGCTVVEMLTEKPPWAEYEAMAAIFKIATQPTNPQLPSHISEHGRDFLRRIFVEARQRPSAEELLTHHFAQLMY
GSK3A inh: blockers of GSK3A enzyme activity – biochemical, luminescence, cell-free homogeneous, HTS, primary screen. Glycogen synthase kinase-3 alpha (Homo sapiens), P49840. inhibition, % at 10 µM. GSK-3 alpha kinase, ADP-Glo luminescence, 60 min. 320,000 compounds, 0.1% hits;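 active means more than half of replicates show inhibition above 20%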;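 further: GST-tagged GSK-3 alpha with peptide substrate and 25 µM ATP; 0% = DMSO neutral wells and 100% = GW8510 positive control wells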
MEKK2 mut-MEK5: MEK5 binding signal on mutant MEKK2 PB1, primary screen, biochemical, multiplex bead flow cytometry, Alexa488-MEK5 | Alexa488-MEK5 binding to MEKK2 mutant | percent response, % at 10 µM | 290,000 compounds, 0.35% hits; in the data active means percent response above about 24%, passing the limit was not always enough
STK33 inh: inhibitors of purified STK33 kinase, primary screen, biochemical, ADP-Glo luminescence, homogeneous, cell-free | Serine/threonine-protein kinase 33 (Homo sapiens), Q9BYT3 | MBP phosphorylation | inhibition, % at 10 µM | 320,000 compounds, 0.073% hits;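 active means inhibition at or above 25%, using the most active replicate where run in duplicate; inactive means inhibition below 25%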
GSK3beta inhib: human GSK3beta kinase inhibitors, primary screen, biochemical, cell-free homogeneous, HTS; Glycogen synthase kinase-3 beta (Homo sapiens), P49841; GST-GSK3beta kinase, ADP-Glo luminescence, 60 min; active compounds read low; activity score (negative = inhibition), % at 10 µM; 300,000 compounds, 0.038% hits;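 active means more than half of replicate wells score below -50%, meaning over 50% inhibition versus plate controls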;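 further: 0% = median DMSO wells and -100% = median GW8510 positive control wells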
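Test system – GST-tagged human GSK3beta kinase, cell-free · Incubation – 60 min enzyme reaction, room temperature · Signal – ADP-Glo luminescence · Also added – peptide substrate and ATP at 25 µM · Controls – DMSO neutral wells and GW8510 at 20 µM as positive · Buffer or medium – Tris/MgCl2 kinase buffer · Measure – Luminescence-derived activity versus plate DMSO and GW8510 wells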
MEKK2wt confirm: modulators of MEK5 binding to wildtype MEKK2, confirmation, biochemical, single concentration, multiplex bead flow cytometry; shares compounds with MEKK3 PB1 HTS; Alexa488-MEK5 binding to MEKK2 WT; actives lie on both sides; binding response (% of control), % at 10 µM; 5,900 compounds, 2.4% hits; AID 1892, 2009; in the data active means binding response below about 16% or above about 210%; inactive means in between
MEKK2mut-MEK5: mutant MEKK2 PB1-MEK5 binding signal retest – biochemical, single concentration, multiplex bead flow cytometry, confirmation. 5,900 compounds, 2% hits. shares compounds with MEKK3 PB1 HTS. AID 1893, 2009. Alexa488-MEK5 binding to MEKK2 mutant. percent response, % at 10 µM; in the data active means percent response mostly above about 71%, no sharp cut-off; inactive means mostly below about 38%;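 further: higher means compound restores mutant binding toward wildtype level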
MEKK3-MEK5 inh: MEKK3 wild-type PB1 binding to MEK5, inhibitors, confirmation, biochemical, bead multiplex flow cytometry, single concentration, wildtype. Alexa488-MEK5 binding to MEKK3; active compounds read low. 5,900 compounds, 1.8% hits. shares compounds with MEKK3 PB1 HTS. binding response (% of control), % at 10 µM;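 active means binding response below 72% of control, or above a set upper limit, though filed actives all read lower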;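 further: 100% = DMSO only wells and 0% = binding blocked by excess unlabeled MEK5; lower values mean stronger disruption of MEK5 binding to MEKK3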
Numbers without * were called inactive; / = no result shown; [ ] = another dose, or the depositor's remark.

SMILES | MEKK2wt PB1 HTS | MEKK3 PB1 HTS | GSK3A inh | MEKK2 mut-MEK5 | STK33 inh | GSK3beta inhib | MEKK2wt confirm | MEKK2mut-MEK5 | MEKK3-MEK5 inh
CCCC12CN3CCN(CC(C3)/C1=N\NC(=O)c1ccc(C(C)(C)C)cc1)C2 | 103 | 113 | -1 | 2 | 0 | -1 | / | / | /
COc1ccccc1CNC(=O)CSc1ccc(C(=O)Nc2ccccc2OC)cc1[N+](=O)[O-] | 106 | 123 | 0 | 0 | -1 | -1 | / | / | /
O=C(NCc1ccc(Cl)cc1)C(=O)NCC1OCCN1C(=O)c1cccs1 (stereo not given) | 111 | 153* | -2 | 1 | 0 | 2 | 102 | 3 | 99
O=C1OC(c2cccc([N+](=O)[O-])c2)C2(CCCC2)C(=O)C12CCCCC2 (stereo not given) | 104 | 142* | -1 | 0 | -1 | 0 | 93 | -4 | 95
Cc1nc(NC(=O)CSc2nnc(-c3ccncc3)n2C)sc1C | 97 | 101 | 3 | 0 | -1 | -2 | / | / | /
Cc1ccc(/C=N/NC(=O)C(=O)N/N=C/c2ccc(C)o2)o1 | 89 | 91 | -1 | -2 | -1 | 0 | / | / | /
Cc1ccc(OCCn2ccnc2)c([N+](=O)[O-])c1 | 136* | 108 | 0 | 21 | 0 | -4 | 101 | 5 | 102
O=C(OCC1COc2ccccc2O1)c1c(F)cccc1F (stereo not given) | 76 | 66*[inhibitor] | -2 | -20 | 0 | 0 | 105 | -4 | 103
O=C1CC(N(CCc2ccccc2)C(=S)Nc2ccccc2)C(=O)N1c1ccc(Br)cc1 (stereo not given) | 149* | 102 | -2 | 16 | -2 | 2 | 140 | 16 | 107
COc1ccc(-c2nn(-c3ccccc3)cc2/C=N/N=C(N)N)cc1OC | 148* | 110 | 0 | 3 | -1 | -1 | 176 | 35 | 111
Cn1c(NC(=O)c2ccc(Cl)cc2)cc(=O)n(C)c1=O | 107 | 136* | 0 | 0 | 0 | 1 | 104 | -5 | 104
CCN1CCN(Cc2ccc(NC(=O)c3ccc(C)c(NC(=O)N4CCNC4=O)c3)cc2C(F)(F)F)CC1 | 126 | 107 | 1 | 5 | 4 | 0 | / | / | /
COc1cc(O)c(C(CCN2CCOCC2)c2cc(OC)c(OC)c(OC)c2)c(OC)c1 (stereo not given) | 142* | 119 | -4 | 3 | 0 | -1 | 98 | -8 | 97
CS(=O)(=O)N(CC(=O)NCc1ccc2c(c1)OCO2)C1CCCCC1 | 117 | 136* | 1 | 1 | -1 | 2 | 105 | 1 | 106
COc1ccccc1NC(=O)COC(=O)C1CC1 | 100 | 104 | -1 | -4 | -1 | 3 | / | / | /
CC(C)(C)S(=O)(=O)c1ccccc1C(=O)O | 104 | 102 | 1 | 4 | 0 | 7 | / | / | /
COC(=O)C1=C(C)NC(=O)CC1c1cccc(Cl)c1Cl (stereo not given) | 100 | 98 | 17 | 9 | 0 | 4 | / | / | /
S=C(Nc1ccc(Cl)c(Cl)c1)NC1CCN(Cc2ccccc2)CC1 | 168* | 111 | 13 | 34* | 12 | -5 | 171 | 35 | 110
CN(C)c1nc(NCc2ccccc2)nc(N/N=C/c2cccc(Br)c2)n1 | 139* | 108 | -6 | 15 | 0 | -2 | 125 | 13 | 106
CC[C@]12c3[nH]c4ccccc4c3CCN1C(=O)C(CC(=O)NCc1cccc(C(F)(F)F)c1)C[C@@H]2C(=O)N1CCN(C(=O)c2ccco2)CC1 (stereo not given in full) | / | / | 2 | / | 1 | / | / | / | /
O=C(c1ccco1)N1CCN(C(=S)NC2CC3CCC2C3)CC1 (stereo not given) | 106 | 106 | -1 | -3 | 0 | 1 | / | / | /
CC(C)COc1ccc(CN=C(N)N=C(N)N)cc1Cl | 139* | 106 | 4 | 25 | -2 | 0 | 112 | 1 | 89
Cc1ccc(S(=O)(=O)N2CCC(C(=O)NCCc3ccc(S(N)(=O)=O)cc3)CC2)cc1 | 100 | 98 | -1 | 1 | -1 | 0 | / | / | /
COc1ccc(OC)c(CNn2c(-c3cccc(C)c3)nc3ccccc3c2=O)c1 | 0.0*[inhibitor] | 1.0*[inhibitor] | -2 | -21 | 0 | 3 | 106 | 3 | 106
CC(=O)Nc1ccc(OCCC[n+]2ccccc2)cc1 | 90 | 99 | -2 | -12 | -1 | 0 | / | / | /
SMILES | MEKK2wt PB1 HTS | MEKK3 PB1 HTS | GSK3A inh | MEKK2 mut-MEK5 | STK33 inh | GSK3beta inhib | MEKK2wt confirm | MEKK2mut-MEK5 | MEKK3-MEK5 inh
N/C(=N\NS(=O)(=O)c1ccccc1Cl)c1ccccn1 | / | / | -2 | / | -1 | 1 | / | / | /
Cc1cc(C)c(S(=O)(=O)c2ccccc2C(=O)O)c(C)c1 | 124 | 126* | -5 | 6 | -2 | 5 | 101 | 9 | 104
O=C(Nc1ccc(F)cc1)Nc1ccc(Oc2ncnc3cc(Cl)ccc23)nc1 | 75 | 69*[inhibitor] | -2 | -33 | -2 | -1 | 104 | 2 | 102
COc1cc(NC(=O)C2CCCN(c3ncccn3)C2)cc(OC)c1 (stereo not given) | 86 | 63*[inhibitor] | 3 | -1 | -2 | 1 | 85 | -10 | 87
O=C(Nc1ccccc1)C1=C[C@H](c2ccc3c(c2)OCO3)C[C@H](OCc2ccc(CO)cc2)O1 | 99 | 100 | 0 | -1 | 0 | -1 | / | / | /
O=C(CCc1nnc(-c2ccsc2)o1)N1CCc2c(Cl)cccc2C1 | 93 | 100 | -3 | -3 | -2 | 0 | / | / | /
N#CC1=C(N)C(C#N)(C#N)C2(CCC3(CC2)OCCO3)C2CC3(CC=C12)OCCO3 (stereo not given) | 19*[inhibitor] | 13*[inhibitor] | 2 | -41 | 1 | -7 | 104 | 1 | 102
COC(=O)c1ccc(S(=O)(=O)N2CCCN(Cc3cccc(Br)c3F)CC2)n1C | 53*[inhibitor] | 73*[inhibitor] | -9 | -38 | 0 | 1 | 95 | -4 | 98
CN(C)CCCN(C(=O)c1ccc(S(=O)(=O)N(C)Cc2ccccc2)cc1)c1nc2cc3c(cc2s1)OCO3 | 192* | 112 | 0 | 41* | 1 | 2 | 189 | 45 | 107
CC(=O)c1c(C)[nH]c(C(=O)NC2=NCCS2)c1C | 3.0*[inhibitor] | 2.0*[inhibitor] | -1 | -14 | -1 | 1 | 1.0*[inhibitor] | -29 | 2.0*
